From ChEMBL document CHEMBL2311432, “Synthesis, characterization and preliminary anticonvulsant evaluation of some 4-alkyl-1,2,4-triazoles” (Eur J Med Chem, 2013)

Tests used:
Mus musculus [1] = assay: Anticonvulsant activity in ip dosed Swiss mouse assessed as protection against maximal electroshock-induced seizure administered 30 mins before test; type: functional
How it was run: (§1)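 Mice in groups of 8, each used once, given various i.p. doses of fresh solution at the stated pretreatment time before maximal electroshock. Protection percentages give dose-response lines by Litchfield-Wilcoxon. ED50 is the dose protecting 50% of mice against MES seizures, reported ± S.E.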

Mus musculus [2] = assay: Protective index, ratio of TD50 for Swiss mouse administered 15 mins before test to ED50 for Swiss mouse administered 15 mins before test; type: functional
Mus musculus [3] = assay: Anticonvulsant activity in ip dosed Swiss mouse assessed as protection against maximal electroshock-induced seizure administered 120 mins before test; type: functional; how it was run: as §1
[4] = Neurotoxicity in ip dosed Swiss mouse assessed as delay in motor coordination administered 60 mins before test by chimney test; type: toxicity, organism-based; conditions: in vivo
How it was run: (§2)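 Chimney test (Boissier). Mice must climb backward up a transparent tube (3 cm i.d., 30 cm long) within 60 s, and failure marks motor impairment. At least four groups of 8 mice receive various i.p. doses at the stated pretreatment time. TD50 comes from log-probit dose-response analysis (Litchfield-Wilcoxon), ± S.E.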

[5] = Neurotoxicity in ip dosed Swiss mouse assessed as delay in motor coordination administered 30 mins before test by chimney test; type: toxicity, organism-based; conditions: in vivo; how it was run: as §2
Mus musculus [6] = assay: Protective index, ratio of TD50 for Swiss mouse administered 30 mins before test to ED50 for Swiss mouse administered 30 mins before test; type: functional
How it was run: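 PI equals chimney-test TD50 divided by MES-test ED50, both determined after i.p. dosing at the same pretreatment time in groups of 8 mice.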

Mus musculus [7] = assay: Protective index, ratio of TD50 for Swiss mouse administered 60 mins before test to ED50 for Swiss mouse administered 60 mins before test; type: functional
Mus musculus [8] = assay: Anticonvulsant activity in ip dosed Swiss mouse assessed as protection against maximal electroshock-induced seizure administered 15 mins before test; type: functional; how it was run: as §1
Mus musculus [9] = assay: Protective index, ratio of TD50 for Swiss mouse administered 120 mins before test to ED50 for Swiss mouse administered 120 mins before test; type: functional
[10] = Neurotoxicity in ip dosed Swiss mouse assessed as delay in motor coordination administered 15 mins before test by chimney test; type: toxicity, organism-based; conditions: in vivo; how it was run: as §2
Mus musculus [11] = assay: Anticonvulsant activity in Swiss mouse assessed as protection against maximal electroshock-induced seizure at 300 mg/kg, ip administered 15 mins before test; type: functional; conditions: route intraperitoneal
How it was run: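 Mice in groups of 8, each used once, after 7 days' adaptation. Fixed 300 mg/kg dose given i.p. from freshly prepared solution, then maximal electroshock applied at the stated pretreatment time. Read-out is the percentage of the 8 mice protected against MES-induced seizures.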

[12] = Neurotoxicity in ip dosed Swiss mouse assessed as delay in motor coordination administered 120 mins before test by chimney test; type: toxicity, organism-based; conditions: in vivo; how it was run: as §2
Mus musculus [13] = assay: Anticonvulsant activity in ip dosed Swiss mouse assessed as protection against maximal electroshock-induced seizure administered 60 mins before test; type: functional; how it was run: as §1
Brain = assay: Drug uptake in Swiss mouse brain assessed as per 1 mg of tissue at 300 mg/kg, ip; type: ADME, organism-based; set-up: dose 300 mg/kg, route intraperitoneal; conditions: in vivo

Structure (SMILES) | ED50 (Mus musculus [1]) [mg/kg] | Ratio TD50/ED50 (Mus musculus [2]) | ED50 (Mus musculus [3]) [mg/kg] | TD50 at 1 h [4] [mg/kg] | TD50 at 0.5 h [5] [mg/kg] | Ratio TD50/ED50 (Mus musculus [6]) | Ratio TD50/ED50 (Mus musculus [7]) | ED50 (Mus musculus [8]) [mg/kg] | Ratio TD50/ED50 (Mus musculus [9]) | TD50 at 0.25 h [10] [mg/kg] | Activity (Mus musculus [11]) [%] | TD50 at 2 h [12] [mg/kg] | ED50 (Mus musculus [13]) [mg/kg] | Drug uptake (Brain)
CCn1c(S)nnc1-c1cccc(Cl)c1 | 204 | 4.8 | 320 | 742 | 753 | 3.7 | 2.9 | 153 | 2.8 | 731 | 100 | 887 | 252 | 
CCCCCCCCCCCCn1c(-c2cccc(Cl)c2)n[nH]c1=S |  |  |  |  |  |  |  |  |  |  |  |  |  | Not Active
CCCCn1c(-c2cccc(Cl)c2)n[nH]c1=S | 77.8 | 10.3 | 311 | 414 | 405 | 5.2 | 2.7 | 38.5 | 1.4 | 398 | 100 | 429 | 156 | 
CCCCCn1c(-c2cccc(Cl)c2)n[nH]c1=S | 65.2 | 6.7 | 147 | 303 | 310 | 4.8 | 4.4 | 46.5 | 2.7 | 310 | 100 | 392 | 69.5 | 
CCCCCCn1c(-c2cccc(Cl)c2)n[nH]c1=S | 68.3 | 9.7 | 160 |  |  | 6.8 | 4.7 | 47.6 | 2.8 |  | 100 |  | 98.1 | 
CCCCCCCn1c(-c2cccc(Cl)c2)n[nH]c1=S | 65.2 | 7.5 | 135 | 430 | 423 | 6.5 | 4.2 | 55.1 | 3.3 | 416 | 100 | 440 | 102 | 
CCCCCCCCCn1c(-c2cccc(Cl)c2)n[nH]c1=S | 130 | 4.6 | 143 | 640 | 713 | 5.5 | 6.1 | 144 | 4.6 | 667 | 100 | 659 | 105 | 
CCCC(CCC)C(=O)[O-].CCCC(CCC)C(=O)[O-].[Mg+2] [MAGNESIUM VALPROATE] |  |  |  | 417 | 373 |  |  |  |  | 363 |  | 512 |  | 
